Source: PubChem BioAssay (several laboratories)
An excerpt weighted towards active compounds, which were near 2.1% of everything screened.
m5-HT2A agonist: mouse Htr2a agonists via beta-arrestin recruitment, primary screen, cell-based, luminescence; hit rate 0.66% among 360,000; CHO-K1 mHTR2A beta-arrestin complementation; percent of 30 µM serotonin response; AID 624169, 2012; 5-hydroxytryptamine receptor 2A (Mus musculus), P35363; activation, % at 7.6 µM;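 active means activation above a run cutoff, the mean activation of all tested compounds plus 3 SD, cut at about 14% in these data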;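 further: 0% = plate median of compound wells and 100% = 30 µM serotonin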
EBI2 block: EBI2 receptor antagonists, beta-arrestin recruitment, primary screen, cell-based, luminescence, 7a,25-OHC stimulation, uHTS; AID 651636, 2012; hit rate 0.81% among 360,000; 7a,25-OHC stimulated; G-protein coupled receptor 183 (Homo sapiens), P32249; inhibition, % at 5 µM; in the data active means inhibition above about 38%;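 further: enzyme fragment complementation signal reports receptor beta-arrestin coupling in cells; 0% = agonist plus DMSO wells and 100% = wells without agonist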
Target sequence (P32249 whole entry, looked up, the tested form may be a part): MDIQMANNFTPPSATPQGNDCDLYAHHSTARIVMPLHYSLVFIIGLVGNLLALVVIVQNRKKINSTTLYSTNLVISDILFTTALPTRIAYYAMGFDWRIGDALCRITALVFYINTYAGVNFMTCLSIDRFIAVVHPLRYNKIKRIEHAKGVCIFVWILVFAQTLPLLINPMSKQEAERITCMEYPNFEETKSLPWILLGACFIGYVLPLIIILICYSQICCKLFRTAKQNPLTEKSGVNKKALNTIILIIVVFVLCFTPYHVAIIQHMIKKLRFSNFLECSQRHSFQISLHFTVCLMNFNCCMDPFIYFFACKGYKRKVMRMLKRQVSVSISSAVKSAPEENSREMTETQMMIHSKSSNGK
CXCR6 block: CXCR6 receptor inhibitors, primary screen, cell-based, beta-arrestin, luminescence, CHO-K1 PathHunter, 1536-well. hit rate 0.36% among 360,000. inhibition, % at 20 µM; in the data active means inhibition above about 34%, passing the limit was not always enough;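 further: antagonist mode with CXCL16 agonist at 10 nM final; 0% = 10 nM CXCL16 with DMSO and 100% = unstimulated wells without agonist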
APJ antagonist: antagonists of human apelin receptor APJ, primary screen, CHO-K1 cells, beta-arrestin complementation, luminescence; P35414; inhibition, % at 20 µM; hit rate 0.32% among 330,000;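 active means inhibition above about 40% at 20 µM, limit read from the data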;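 further: cells challenged with 10 nM apelin-13 agonist together with compound; plate controls were apelin-13 plus DMSO wells for no effect and DMSO wells lacking apelin-13 for full effect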
APJ ag: agonists of human apelin receptor APJ, primary screen, CHO-K1 cells, PathHunter beta-arrestin, luminescence; P35414; 0% DMSO wells, 100% apelin; activation, % at 20 µM; hit rate 0.11% among 330,000; AID 2520, 2010;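 active means activation more than six SD over the plate average, tested at 20 µM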;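 further: 0% = DMSO alone and 100% = apelin-13 at 10 nM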
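Test system: CHO-K1 APJ beta-arrestin complementation cell line. Amount: cell density 1000 per well. Controls: DMSO negative, 10 nM Apelin-13 positive. Signal: luminescent beta-gal fragment complementation, chemiluminescent substrate. Read-out basis: agonist-driven arrestin binding to APJ. Timing: compound stimulation 90 min at 25 °C, detection 60 min.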
CCR6 antag: CCR6 receptor antagonists, primary screen, cell-based, CHO-K1, luminescence, beta-arrestin, uHTS | C-C chemokine receptor type 6 (Homo sapiens), P51684 | CHO-K1 CCR6 PathHunter beta-arrestin, CCL20-stimulated | inhibition, % at 20 µM | hit rate 0.49% among 340,000 | AID 493098, 2011;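 active means compounds whose inhibition of the agonist-driven luminescence signal at 20 µM reaches about 50%, limit read from the data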;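 further: cells stimulated with CCL20 at 14 nM final; plate controls were DMSO with CCL20 for no effect and DMSO without agonist for full effect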
EBI2 antag conf: EBI2 antagonist hit retest, beta-arrestin, confirmation, cell-based, single concentration, luminescence, 7a,25-OHC stimulation | shares compounds with EBI2 block | 7a,25-OHC antagonism | inhibition, % at 5 µM | hit rate 29% among 2,400 | AID 651997, 2013;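 active means inhibition of at least 50%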
EBI2 agonist: EBI2 agonist activity of antagonist hits, confirmation, counter-screen for EBI2 antagonist project, cell-based, single concentration, agonist mode, luminescence; shares compounds with EBI2 block; EBI2-expressing cells, 60 min; 0% vehicle, 100% 7α,25-dihydroxycholesterol control; activation, % at 5 µM; 2,400 tested, under 10 active; AID 652000, 2013;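 active means activation of at least 50%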
bGal counter: E. coli beta-galactosidase enzyme inhibition, confirmation, counter-screen for EBI2 antagonist project, biochemical, luminescence, single concentration | hit rate 1% among 2,400 | AID 652176, 2013 | purified beta-galactosidase, luminescent Galacton Star, 15 min | shares compounds with EBI2 block | inhibition, % at 5 µM;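 active means replicate-average signal at least 3 plate SD below neutral wells, shown as high inhibition, flagging enzyme-inhibiting false positives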;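 further: 0% = DMSO wells with enzyme and 100% = wells lacking enzyme; higher means stronger loss of beta-gal luminescence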
* marks the source's active call; other numbers are inactive results; . = no result given.

SMILES	m5-HT2A agonist	EBI2 block	CXCR6 block	APJ antagonist	APJ ag	CCR6 antag	EBI2 antag conf	EBI2 agonist	bGal counter
Cc1ccccc1NS(=O)(=O)c1ccc(C(=O)N2CCCC2)cc1	7	-1	-6	-28	-2	-5	.	.	.
Cc1ccc(NC(=O)N2CCN(C/C=C/c3ccccc3)CC2)cc1	-3	45*	1	-2	1	5	17	2	4
O=S(=O)(c1cccc(Cl)c1Cl)N1CCN(C(=S)NCCCN2CCOCC2)CC1	-2	1	-4	12	0	6	.	.	.
O=C(COc1ccc(Cl)cc1)N1CCN(C(=O)c2cccc(F)c2)CC1	1	86*	4	1	-1	-7	68*	0	-11
O=S(=O)(c1ccc(NC(=S)NCCc2ccccc2)cc1)N1CCOCC1	-4	10	10	-11	0	-4	.	.	.
COc1ccc(-c2noc(CSc3nnc(Cc4ccccc4)n3-c3ccc(Cl)cc3)n2)cc1	1	39*	19	-16	-5	23	14	0	2
COC(=O)C1=C(C)NC(=O)NC1c1ccc(-c2ccccc2Cl)o1 (centres undefined)	-5	0	1	-8	-1	1	.	.	.
Cc1ccc(CNC(=O)c2ccc(S(=O)(=O)N3CCCCC3)cc2)cc1	-3	64*	-2	6	4	7	27	2	2
Cn1ccc2c(N(c3ccccc3)C3CCCCC3)cc3c(c21)C1CCC3O1 (centres undefined)	1	21	8	.	.	.	.	.	.
O=C(NCCc1ccc(Cl)cc1)c1ccc(CS(=O)Cc2ccc(Cl)cc2)o1 (centres undefined)	7	68*	-6	3	0	6	54*	-2	-8
CC(=O)NCCNc1ccc([N+](=O)[O-])cc1C#N	-3	-5	-1	-4	-2	5	.	.	.
COc1ccccc1Nc1nc(NCCO)nc(N2CCCC2)n1	3	-14	0	-1	3	-3	.	.	.
CC(C)=CCC/C(C)=C/Cc1c(O)ccc(C(=O)/C=C/c2ccc(O)cc2)c1O	-10	43*	11	-48	-8	28	49	1	3
CC(=C/C(=O)O)/C=C/c1ccc(Cl)o1	0	-6	-10	-4	-2	-7	.	.	.
O=C(c1cc(=O)c2ccccc2o1)N1CCN(c2cccc(Cl)c2)CC1	-6	51*	-2	-13	-4	-6	42	1	6
COc1ccc(NC(=O)CCN2CCN(S(=O)(=O)c3cc(Cl)ccc3Cl)CC2)cc1	-5	48*	2	-1	-1	0	26	-1	-6
CC(C)Nc1ncnc2c1ncn2[C@H]1CN(Cc2ccc(F)cc2)C[C@@H](CO)O1	-2	47*	-8	.	.	.	50*	0	7
COc1cccc(N2CCN(c3ccc(S(=O)(=O)N4CCN(C)CC4)cc3[N+](=O)[O-])CC2)c1	-8	11	4	13	2	22	.	.	.
O=C1C=C(c2ccc3c(c2)oc2ccccc23)C[C@@H](c2ccc(Cl)cc2)C1	2	62*	10	1	-5	5	23	2	5
Cc1cccc(CCNC(=O)C2CCN(S(=O)(=O)N3CCOCC3)CC2)c1	2	0	1	15	5	10	.	.	.
CCOc1ccc(NC(=S)Nc2ccc(F)cc2)cc1	-1	59*	-8	9	-2	-11	41	0	8
COc1ccc(-c2c(C#Cc3ccsc3)c3cc(-c4cccc5[nH]ccc45)ccc3n2C)cc1	-9	6	-4	-10	1	8	.	.	.
CC(=O)N(c1ccc2oc(=O)sc2c1)S(=O)(=O)c1cccs1	4	-6	-7	7	-2	-7	.	.	.
O=C(c1ccccc1CCc1ccccc1)N1CCCC1	-8	-1	-5	-2	2	12	.	.	.
COc1ccccc1-c1ccc(SCc2cccc(C)c2)nn1	1	2	8	13	-2	12	.	.	.
SMILES	m5-HT2A agonist	EBI2 block	CXCR6 block	APJ antagonist	APJ ag	CCR6 antag	EBI2 antag conf	EBI2 agonist	bGal counter
CCCOC(=O)c1ccc(NC(=O)CSC2=Nc3ccccc3C3CC=NN23)cc1 (centres undefined)	1	40*	11	6	-3	2	5	0	-10
O=C(COc1ccccc1Br)NCCC1=CCCCC1	0	16	4	5	-4	16	.	.	.
COc1cccc(N(CC(=O)NCC2CCCO2)C(=O)CCC(=O)Nc2nccs2)c1 (centres undefined)	4	-4	-1	-17	9	-2	.	.	.
COc1cccc(Nc2nc(-c3sc(C)nc3C)cs2)c1	-3	48*	-3	-7	-2	-13	59*	1	4
O=C(CNC(=O)c1ccccc1)N/N=C/c1ccc([N+](=O)[O-])s1	4	-6	-4	-33	-2	-14	.	.	.
Cc1ccc(OCC(=O)Nc2ccc(N3CCN(C(=O)c4ccc(C)cc4)CC3)cc2)cc1	2	57*	-1	-14	6	12	15	1	0
Nc1c(S(=O)(=O)c2ccccc2)c2nc3ccccc3nc2n1/N=C/c1ccco1	-1	67*	8	-14	12	17	77*	0	-14
OC(COc1ccc2c(c1)OCO2)CN1CCCC1 (centres undefined)	5	-7	0	-2	-1	3	.	.	.
Cc1ccc(OCC(=O)NNC(=O)CSc2ncnc3sc(C)c(C)c23)cc1	11	66*	0	-18	-3	6	29	0	9
